Calls of active or inactive are those of the source. The rule behind the calls is not given here.
Columns and labels:
Type in all cases: functional, cell-based
[1] = test system: ADR5000 cell line; assay: Induction of apoptosis in human CEM/ADR5000 cells at 2 ug/mL after 48 hrs using propidium iodide staining by flow cytometry
[2] = test system: ADR5000 cell line; assay: Increase in ROS generation in human CEM/ADR5000 cells at 0 001 ug/ml after 24 hrs using 2',7'-dichlorodihydrofluoresceine diacetate staining by flow cytometry
Method in brief: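 Intracellular ROS measured by H2DCFDA staining and flow cytometry. Cells at 5 × 10^5 cells/mL exposed to a range of concentrations, sampled at 6, 24, 48 and 72 h. Fluorescence histograms overlaid on untreated controls. Levels normalised to the median of three nontreated controls.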

[3] = test system: CCRF-CEM; assay: Cytotoxicity against human CCRF-CEM by XTT assay
Method in brief: (§1)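 XTT (tetrazolium cleavage by cellular dehydrogenases to formazan) read on plate reader. Cells kept in RPMI-1640 with 10% heat-inactivated FCS, 1% penicillin/streptomycin, 37 °C, 5% CO2. CEM/ADR5000 pulsed with 5000 ng/mL doxorubicin for 3 days every other week to keep P-glycoprotein overexpression. IC50 from dose-response curves, mean ± SD of two to three independent experiments, three parallel measurements each.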

[4] = test system: ADR5000 cell line; assay: Cytotoxicity against human CEM/ADR5000 by XTT assay; method in brief: as §1
[5] = test system: ADR5000 cell line; assay: Cell cycle arrest in human CEM/ADR5000 cells assessed as accumulation at G0/G1 phase 1 ug/ml after 48 hrs using propidium iodide staining by flow cytometry
[6] = test system: ADR5000 cell line; assay: Cell cycle arrest in human CEM/ADR5000 cells assessed as accumulation at G0/G1 phase 10 ug/ml after 48 hrs using propidium iodide staining by flow cytometry
Method in brief: (§2)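 Nicoletti assay: cells were stained with propidium iodide and read by flow cytometry, counting 10 000 cells per sample. Cells were grown in RPMI-1640 with 10% heat-inactivated FCS and 1% penicillin/streptomycin at 37 °C under 5% CO2. To keep P-glycoprotein overexpressed, CEM/ADR5000 cells were given 5000 ng/mL doxorubicin for 3 days every other week.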

[7] = test system: ADR5000 cell line; assay: Increase in ROS generation in human CEM/ADR5000 cells at 0 01 ug/ml after 72 hrs using 2',7'-dichlorodihydrofluoresceine diacetate staining by flow cytometry
[8] = test system: ADR5000 cell line; assay: Cell cycle arrest in human CEM/ADR5000 cells assessed as accumulation at G2/M phase 0.01 ug/ml after 48 hrs using propidium iodide staining by flow cytometry; method in brief: as §2
[9] = test system: ADR5000 cell line; assay: Increase in ROS generation in human CEM/ADR5000 cells at 1 ug/ml after 6 hrs 2',7'-dichlorodihydrofluoresceine diacetate staining by flow cytometry
[10] = test system: ADR5000 cell line; assay: Induction of apoptosis in human CEM/ADR5000 cells at 1 ug/mL after 24 hrs using propidium iodide staining by flow cytometry; method in brief: as §2

| SMILES | IC50 [3] | IC50 [4] | further results |
| --- | --- | --- | --- |
| C[C@H]1[C@H](OC(=O)CCC(=O)NCCCNC(=O)CCC(=O)O[C@@H]2O[C@@H]3O[C@@]4(C)CC[C@H]5[C@H](C)CC[C@@H]([C@H]2C)[C@@]35OO4)O[C@@H]2O[C@@]3(C)CC[C@H]4[C@H](C)CC[C@@H]1[C@@]24OO3 | 1.2 µM | 0.2 µM | Activity [1]: Active; Activity [2]: Active; Activity [5]: Active |
| C=C(C)[C@@H]1CC[C@]2(COC(C)=O)CC[C@]3(C)[C@H](CC[C@@H]4[C@@]5(C)CC[C@H](OC(=O)CCC(=O)O[C@@H]6O[C@@H]7O[C@@]8(C)CC[C@H]9[C@H](C)CC[C@@H]([C@H]6C)[C@@]79OO8)C(C)(C)[C@@H]5CC[C@]43C)[C@@H]12 | 31.9 µM | 20.8 µM | – |
| C=C(C)[C@@H]1CC[C@]2(COC(=O)CCC(=O)O[C@@H]3O[C@@H]4O[C@@]5(C)CC[C@H]6[C@H](C)CC[C@@H]([C@H]3C)[C@@]46OO5)CC[C@]3(C)[C@H](CC[C@@H]4[C@@]5(C)CC[C@H](O)C(C)(C)[C@@H]5CC[C@]43C)[C@@H]12 | 9.7 µM | 11.9 µM | – |
| C=C(C)[C@@H]1CC[C@]2(COC(=O)CCC(=O)O[C@@H]3O[C@@H]4O[C@@]5(C)CC[C@H]6[C@H](C)CC[C@@H]([C@H]3C)[C@@]46OO5)CC[C@]3(C)[C@H](CC[C@@H]4[C@@]5(C)CC[C@H](OC(=O)CCC(=O)O[C@@H]6O[C@@H]7O[C@@]8(C)CC[C@H]9[C@H](C)CC[C@@H]([C@H]6C)[C@@]79OO8)C(C)(C)[C@@H]5CC[C@]43C)[C@@H]12 | 42.9 µM | 42.1 µM | – |
| C[C@@H]1CC[C@H]2[C@@H](C)C(=O)O[C@@H]3O[C@@]4(C)CC[C@@H]1[C@]32OO4 [ARTEMISININ] | 36.9 µM | 26.9 µM | – |
| C[C@H]1[C@H](OC(=O)CCC(=O)O)O[C@@H]2O[C@@]3(C)CC[C@H]4[C@H](C)CC[C@@H]1[C@@]24OO3 [ARTESUNATE] | 1.8 µM | 1.2 µM | Activity [6]: Active; Activity [1]: Active; Activity [7]: Active; Activity [8]: Active |
| C=C(C)[C@@H]1CC[C@]2(CO)CC[C@]3(C)[C@H](CC[C@@H]4[C@@]5(C)CC[C@H](O)C(C)(C)[C@@H]5CC[C@]43C)[C@@H]12 [BETULIN] | 50.8 µM | 56.5 µM | – |
| COc1cccc2c1C(=O)c1c(O)c3c(c(O)c1C2=O)C[C@@](O)(C(=O)CO)C[C@@H]3O[C@H]1C[C@H](N)[C@H](O)[C@H](C)O1 [DOXORUBICIN] | 0.0369 µM | > 5.2 µM | Activity [9]: inactive; Activity [10]: Active |

Source: ChEMBL document CHEMBL1177721, “Cytotoxicity of artesunic acid homo- and heterodimer molecules toward sensitive and multidrug-resistant CCRF-CEM leukemia cells” (J Med Chem, 2010)
